Reference: publication PMC3962999 (The Biochemical journal, 2011)
Residue numbers refer to the chain shown, from its start.

How the values were obtained:
[1] = molecular target: T1, PBD2 (PPIP5K2) (Homo sapiens, UniProt O43314); experiment: SPR equilibrium binding to immobilized lipid vesicles, PBD2; details: SPR, in words
T1 sequence (O43314 371-901 isoform O43314-2): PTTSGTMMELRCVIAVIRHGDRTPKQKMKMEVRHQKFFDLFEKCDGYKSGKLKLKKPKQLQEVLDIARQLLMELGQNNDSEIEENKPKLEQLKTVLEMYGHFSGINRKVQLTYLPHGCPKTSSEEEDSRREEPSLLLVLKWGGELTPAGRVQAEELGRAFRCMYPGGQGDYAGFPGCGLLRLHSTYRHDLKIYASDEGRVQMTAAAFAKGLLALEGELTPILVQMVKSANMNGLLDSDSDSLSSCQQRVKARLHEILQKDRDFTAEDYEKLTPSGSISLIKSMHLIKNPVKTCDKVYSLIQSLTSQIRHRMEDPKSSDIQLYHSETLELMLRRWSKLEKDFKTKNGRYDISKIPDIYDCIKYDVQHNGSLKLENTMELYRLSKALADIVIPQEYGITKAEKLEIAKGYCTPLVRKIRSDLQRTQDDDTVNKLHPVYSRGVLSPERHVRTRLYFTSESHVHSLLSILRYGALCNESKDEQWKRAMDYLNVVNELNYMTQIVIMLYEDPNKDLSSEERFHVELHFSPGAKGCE
Outline: (§1)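 Large unilamellar vesicles (PtdCho/PtdE/test phosphoinositide 77:20:3) were captured on an L1 chip to 5000 RU. Signals were corrected against phosphoinositide-free vesicles. Kd came from nonlinear fitting of Req = Rmax/(1+Kd/C). Concentrations were: GRP-1 PH domain 2.5–125 nM; PBD1 on PtdIns(3,4,5)P₃ 5–150 nM; bisphosphate vesicles 75–1900 nM.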

[2] = molecular target: T2, PBD1 (PPIP5K1) (Homo sapiens, UniProt Q6PFW1); experiment: SPR equilibrium binding to immobilized lipid vesicles, PBD1; details: SPR, in words
T2 sequence (Q6PFW1 382-917): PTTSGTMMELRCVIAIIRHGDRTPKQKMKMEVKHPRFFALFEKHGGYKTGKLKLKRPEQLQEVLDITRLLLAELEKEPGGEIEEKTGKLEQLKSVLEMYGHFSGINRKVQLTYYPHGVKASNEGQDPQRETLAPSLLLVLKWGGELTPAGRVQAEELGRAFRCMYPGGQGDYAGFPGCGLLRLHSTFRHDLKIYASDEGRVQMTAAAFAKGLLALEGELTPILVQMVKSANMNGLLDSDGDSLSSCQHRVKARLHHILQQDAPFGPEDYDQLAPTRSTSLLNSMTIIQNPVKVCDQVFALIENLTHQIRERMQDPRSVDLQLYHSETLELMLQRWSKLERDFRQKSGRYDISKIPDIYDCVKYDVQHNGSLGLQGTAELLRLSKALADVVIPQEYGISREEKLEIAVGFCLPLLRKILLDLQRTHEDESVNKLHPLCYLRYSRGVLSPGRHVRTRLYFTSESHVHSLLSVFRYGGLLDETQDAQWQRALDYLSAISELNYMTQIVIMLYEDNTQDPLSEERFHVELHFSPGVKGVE
Outline: as §1

[3] = molecular target: T3, PBD1R417A (Homo sapiens, UniProt Q6PFW1, R417A); experiment: SPR equilibrium binding, PBD1 R417A mutant; details: results not shown
T3 sequence (Q6PFW1 382-917 R417A): T2 sequence (Q6PFW1 382-917) with R36A

PtdIns(4,5)P2
binding to PBD2 [1]: relatively weakly
binding to PBD1 [2]: significantly weaker ligands
binding to PBD1 R417A [3]: eliminated all detectable binding
